According to ChEMBL document CHEMBL4765352, “Discovery of AdipoRon analogues as novel AMPK activators without inhibiting mitochondrial complex I” (Eur J Med Chem, 2020):
The source made the active and inactive calls. The calls are words filed in the database; no cut-off is given here.

What was measured:
[1] = tested on: A549; experiment: Activation of AMPK in human A549 cells harboring mutant LKB1; assay type: cell-based; conditions: filed as activator
[2] = tested on: Mus musculus; experiment: Activation of AMPK in normal lean C57BL/6 mouse assessed as increase in phosphorylated ACC level in skeletal muscle at 100 mg/kg, ig administered for 4 weeks by Western blot analysis; assay type: functional, organism-based; conditions: Skeletal muscle tissue
Outline: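 Male C57BL/6 mice, 9 weeks old, dosed intragastrically once daily for 4 weeks alongside vehicle controls. Heart and skeletal muscle were homogenized in RIPA buffer with protease/phosphatase inhibitors and centrifuged at 10,600 g for 20 min. About 30 µg protein was blotted for p-AMPK and p-ACC and detected by ECL.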

[3] = tested on: Mus musculus; experiment: Hypoglycemic activity in 6 hrs fasted normal lean C57BL/6 mouse assessed as improved glucose tolerance at 10 mg/kg, ig pretreated for 2 hrs followed by glucose challenge and measured up to 90 mins post glucose challenge starting from 120 mins prior to compound treatment by IPGTT; assay type: functional, organism-based; conditions: time 210.0 min
[4] = tested on: C2C12; experiment: Activation of AMPK in mouse C2C12 cells assessed as increase in AMPK phosphorylation at Thr172 residue at 10 uM measured after 2 hrs by Western blot analysis; assay type: cell-based; conditions: filed as activator
Outline: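 C2C12 myoblasts differentiated in DMEM with 2% horse serum for 5-7 days until myotubes formed. Treated for 2 h, either at 10 μM or across a concentration range, or at 10 μM over a time course. RIPA lysates (~30 µg protein) blotted for p-AMPK/AMPK and p-ACC/ACC, detected by ECL. The p-AMPK/AMPK ratio is expressed as fold of the DMSO vehicle.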

[5] = Induction of glucose consumption in mouse C2C12 cells at 10 uM measured after 12 hrs by glucose oxidase method (reference value: 100 %); assay type: functional
Outline: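 Differentiated C2C12 myotubes were switched to DMEM containing 2.75 g/L glucose and treated for 12 h at 37 °C, with cell-free blank wells as reference. Glucose left in the medium was measured by the GOD-POD method at 570 nm. Consumption was derived by subtraction and expressed as percentage of the DMSO group.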

[6] = Inhibition of bovine heart mitochondrial complex 1 at 5 to 20 uM measured every minute for 2 hrs by microplate reader based assay; assay type: tissue-based, Bos taurus; conditions: cattle, dose 5-20 µM
Outline: (§1)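 Bovine heart mitochondria in detergent were captured on a complex I antibody-coated plate for 2 h at room temperature. Phospholipids were added, then complex I solution with compound, rotenone control or DMSO. NADH oxidation was followed as the fall in A340, read every minute for at least 2 h at 30 °C.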

[7] = Metabolic stability in human liver microsomes assessed as compound remaining preincubated for 5 mins followed by NADPH addition and measured up to 45 mins by LC/MS analysis; assay type: ADME, Microsome; conditions: time 50 min, read-out: Stabilty
Outline: (§2)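 Compound was preincubated with mouse (ICR/CD-1) or human liver microsomes in potassium phosphate buffer at 37 °C for 5 min, then NADPH was added to start the reaction. Samples were quenched with acetonitrile containing tolbutamide internal standard at 0, 5, 15, 30 and 45 min. Parent compound measured by LC/MS; ketanserin served as control.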

[8] = Metabolic stability in ICR/CD-1 mouse liver microsomes assessed as compound remaining preincubated for 5 mins followed by NADPH addition and measured up to 45 mins by LC/MS analysis; assay type: ADME, Microsome; conditions: time 50 min, read-out: Stabilty; outline: as §2
[9] = Metabolic stability in ICR/CD-1 mouse liver microsomes assessed as half life preincubated for 5 mins followed by NADPH addition and measured up to 45 mins by LC/MS analysis; assay type: ADME, Microsome; conditions: time 50 min; outline: as §2
[10] = Metabolic stability in human liver microsomes assessed as half life preincubated for 5 mins followed by NADPH addition and measured up to 45 mins by LC/MS analysis; assay type: ADME, Microsome; conditions: time 50 min; outline: as §2
[11] = tested on: Mus musculus; experiment: Hypoglycemic activity in 6 hrs fasted normal lean C57BL/6 mouse assessed as reduction in blood glucose level at 100 mg/kg, ig pretreated for 2 hrs followed by glucose challenge and measured up to 90 mins post glucose challenge starting from 120 mins prior to […] by IPGTT; assay type: functional, organism-based; conditions: time 210.0 min
Outline: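 C57BL/6 mice (male, 8-10 weeks, n=6 per group) fasted 6 h, then given compound or vehicle intragastrically. Two hours later, 20% glucose was injected i.p. at 2 g/kg. Tail-vein glucose read by glucometer at -120, 0, 20, 40, 60 and 90 min, and net AUC calculated. Doses were 25, 50 and 100 mg/kg.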

[12] = Inhibition of bovine heart mitochondrial complex 1 at 10 uM measured every minute for 2 hrs by microplate reader based assay; assay type: tissue-based, Bos taurus; conditions: cattle; outline: as §1
[13] = Inhibition of mitochondrial complex 1 in human HepG2 cells assessed as increase in ADP/ATP ratio at 0.5 uM; assay type: cell-based; conditions: hepg2, 0.5 µM
Outline: (§3)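 HepG2 cells treated with 10 μM or 0.5 μM compound, or DMSO. Cellular ADP:ATP and AMP:ATP ratios were measured. Three replicates, given as mean ± SD and compared by Student's t test.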

[14] = Inhibition of mitochondrial complex 1 in human HepG2 cells assessed as increase in AMP/ATP ratio at 0.5 uM; assay type: cell-based; conditions: hepg2, 0.5 µM; outline: as §3
[15] = Metabolic stability in ICR/CD-1 mouse liver microsomes assessed as intrinsic clearance preincubated for 5 mins followed by NADPH addition and measured up to 45 mins by LC/MS analysis; assay type: ADME, Microsome; conditions: time 50 min, read-out: CLH
Outline: (§4)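 Compound and liver microsomes in preheated potassium phosphate buffer, held at 37 °C for 5 min. Reaction started with NADPH and stopped at 0, 5, 15, 30 and 45 min with acetonitrile containing tolbutamide internal standard. Samples centrifuged at 6000 rpm for 15 min, supernatant analysed by LC/MS. Ketanserin run as assay control. Performed by a contract lab.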

[16] = Metabolic stability in human liver microsomes assessed as intrinsic clearance preincubated for 5 mins followed by NADPH addition and measured up to 45 mins by LC/MS analysis; assay type: ADME, Microsome; conditions: time 50 min, read-out: CLH; outline: as §4

SMILES | Activity [5] [%] | other results
O[C@@H]1CO[C@H]2[C@@H]1OC[C@H]2Oc1nc2nc(-c3ccc(-c4ccccc4)cc3)c(Cl)cc2[nH]1 | – | Activity [1]: Active; Activity [2]: Active; Activity [3]: Active; Activity [4]: Active
COC(=O)c1ccc(COc2ccc(NC(=O)C(C)(C)Oc3ccc(Cl)cc3)cc2)cc1 | 124.7 | –
CC(C)(Oc1ccc(Cl)cc1)C(=O)N1CCC(NC(=O)Nc2ccc(C(F)(F)F)cc2)CC1 | 137.2 | inhibition (INH) [6]: Not Active; Activity [4]: Active
CC(C)(Oc1ccc(Cl)cc1)C(=O)N1CCC(NC(=O)Nc2ccccc2)CC1 | 118 | –
CC(C)(Oc1ccc(Cl)cc1)C(=O)N1CCC(NC(=O)Nc2ccc(Br)cc2)CC1 | 127.3 | –
CC(C)(Oc1ccc(Cl)cc1)C(=O)N1CCC(NC(=O)Nc2cccc(C(F)(F)F)c2)CC1 | 91 | –
Cc1ccc(COc2ccc(NC(=O)C(C)(C)Oc3ccc(Cl)cc3)cc2)cc1 | 102.2 | –
COc1ccc(NC(=O)NC2CCN(C(=O)C(C)(C)Oc3ccc(Cl)cc3)CC2)cc1 | 134.4 | –
CCOC(=O)c1ccc(NC(=O)NC2CCN(C(=O)C(C)(C)Oc3ccc(Cl)cc3)CC2)cc1 | 126.1 | –
CC(C)(Oc1ccc(Cl)cc1)C(=O)N1CCC(NC(=O)Nc2ccc(F)c(Cl)c2)CC1 | 116.7 | –
CC(C)(Oc1ccc(Cl)cc1)C(=O)N1CCC(NC(=O)Nc2ccc([N+](=O)[O-])cc2)CC1 | 115.4 | –
CC(C)(Oc1ccc(Cl)cc1)C(=O)N1CCC(NC(=O)Nc2ccc(OC(F)(F)F)cc2)CC1 | 104.2 | –
COc1ccc(COc2ccc(NC(=O)C(C)(C)Oc3ccc(Cl)cc3)cc2)cc1 | 134.7 | –
CC(C)(Oc1ccc(Cl)cc1)C(=O)Nc1ccc(OCc2ccc(C(F)(F)F)cc2)cc1 | 156.1 | remaining at 0.75 h [7]: 93%; remaining at 0.75 h [8]: 91%; inhibition (INH) [6]: Active; half-life [9]: > 120 min; half-life [10]: > 120 min
CC(C)(Oc1ccc(Cl)cc1)C(=O)N1CCC(NC(=O)Nc2ccc(C#N)cc2)CC1 | 116.2 | –
O=C(COc1ccc(C(=O)c2ccccc2)cc1)NC1CCN(Cc2ccccc2)CC1 | 132.4 | Activity [11]: Active; inhibition (INH) [12]: Active; Activity [4]: Active
COc1ccc(C(=O)C2CCN(C(=O)c3ccc(C(=O)NC4CCN(Cc5ccc(C#N)cc5)CC4)cn3)CC2)cc1 | – | inhibition (INH) [13]: Active; inhibition (INH) [14]: Active
CC(C)(Oc1ccc(Cl)cc1)C(=O)Nc1ccc(OCc2ccc(OC(F)(F)F)cc2)cc1 | 133.4 | –
CC(C)(Oc1ccc(Cl)cc1)C(=O)Nc1ccc(OCc2ccc(C(=O)O)cc2)cc1 | 116.5 | –
CC(C)(Oc1ccc(Cl)cc1)C(=O)N1CCC(NC(=O)Nc2ccc(F)cc2)CC1 | 119.3 | Activity [4]: Active
CC(C)(Oc1ccc(Cl)cc1)C(=O)Nc1ccc(OCc2ccc(S(C)(=O)=O)cc2)cc1 | 144.4 | Activity [4]: Active
CC(C)(Oc1ccc(Cl)cc1)C(=O)N1CCC(NC(=O)Nc2ccc(C(=O)O)cc2)CC1 | 117.7 | –
CC(C)(Oc1ccc(Cl)cc1)C(=O)N1CCC(NC(=O)Nc2ccccc2C(F)(F)F)CC1 | 116.1 | –
CC(C)(Oc1ccc(Cl)cc1)C(=O)Nc1ccc(OCc2ccc(Cl)cc2)cc1 | 129 | Activity [4]: Active
CC(C)(Oc1ccc(Cl)cc1)C(=O)Nc1ccc(OCc2ccc(C(C)(C)C)cc2)cc1 | 105.3 | –
CC(C)(Oc1ccc(Cl)cc1)C(=O)N1CCC(NC(=O)Nc2ccc(Cl)cc2)CC1 | 104.1 | Activity [4]: Active
CC(C)(Oc1ccc(Cl)cc1)C(=O)Nc1ccc(OCc2ccc(Br)cc2)cc1 | 112.7 | –
CC(C)(Oc1ccc(Cl)cc1)C(=O)Nc1ccc(OCc2ccc(F)cc2)cc1 | 107.6 | –
O=C(c1ccc(F)cc1)C1CCN(CCn2c(=O)[nH]c3ccccc3c2=O)CC1 [KETANSERIN] | – | half-life [9]: 21 min; half-life [10]: 25 min; CLint scaled [15]: 258 mL/min/kg; CLint scaled [16]: 71 mL/min/kg
Cc1ccc(NC(=O)NC2CCN(C(=O)C(C)(C)Oc3ccc(Cl)cc3)CC2)cc1 | 93.7 | –
